Two compounds from article PMC6210075 (ACS Omega, 2018) can be followed below.

Some results are limits rather than exact numbers.

A word on the IC50: it is the point on the concentration scale where inhibition reaches its midpoint. A word on the Ki: it is a dissociation constant, usually derived from enzyme kinetics or from competition with a known ligand. A low value points to higher affinity. For orientation: kinact means the rate constant of inactivation at saturating inhibitor. For orientation: kinact/KI means the maximal inactivation rate divided by the concentration that gives half of it.

In assay [1] the target is T1, human sEH (Homo sapiens, UniProt P34913).
T1 sequence (P34913 1-555): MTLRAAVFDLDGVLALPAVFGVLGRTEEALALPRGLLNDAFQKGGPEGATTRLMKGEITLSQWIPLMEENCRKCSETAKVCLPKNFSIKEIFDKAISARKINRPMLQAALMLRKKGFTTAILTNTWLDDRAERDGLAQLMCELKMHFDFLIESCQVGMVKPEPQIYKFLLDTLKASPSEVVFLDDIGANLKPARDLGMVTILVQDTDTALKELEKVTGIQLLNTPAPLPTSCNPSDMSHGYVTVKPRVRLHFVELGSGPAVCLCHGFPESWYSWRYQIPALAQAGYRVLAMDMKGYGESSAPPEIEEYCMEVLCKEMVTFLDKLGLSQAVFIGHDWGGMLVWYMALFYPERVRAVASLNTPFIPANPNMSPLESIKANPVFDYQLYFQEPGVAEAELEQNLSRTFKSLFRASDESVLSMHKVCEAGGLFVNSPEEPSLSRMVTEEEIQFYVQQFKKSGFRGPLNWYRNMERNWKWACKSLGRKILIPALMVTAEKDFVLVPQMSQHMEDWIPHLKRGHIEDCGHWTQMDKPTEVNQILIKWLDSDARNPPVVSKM
The assay can be described thus: sEH fluorescent inhibition assay. Type of assay: biochemical.

The target of assay [2] is T2, human FAAH (Homo sapiens, UniProt O00519).
T2 sequence (O00519 1-579): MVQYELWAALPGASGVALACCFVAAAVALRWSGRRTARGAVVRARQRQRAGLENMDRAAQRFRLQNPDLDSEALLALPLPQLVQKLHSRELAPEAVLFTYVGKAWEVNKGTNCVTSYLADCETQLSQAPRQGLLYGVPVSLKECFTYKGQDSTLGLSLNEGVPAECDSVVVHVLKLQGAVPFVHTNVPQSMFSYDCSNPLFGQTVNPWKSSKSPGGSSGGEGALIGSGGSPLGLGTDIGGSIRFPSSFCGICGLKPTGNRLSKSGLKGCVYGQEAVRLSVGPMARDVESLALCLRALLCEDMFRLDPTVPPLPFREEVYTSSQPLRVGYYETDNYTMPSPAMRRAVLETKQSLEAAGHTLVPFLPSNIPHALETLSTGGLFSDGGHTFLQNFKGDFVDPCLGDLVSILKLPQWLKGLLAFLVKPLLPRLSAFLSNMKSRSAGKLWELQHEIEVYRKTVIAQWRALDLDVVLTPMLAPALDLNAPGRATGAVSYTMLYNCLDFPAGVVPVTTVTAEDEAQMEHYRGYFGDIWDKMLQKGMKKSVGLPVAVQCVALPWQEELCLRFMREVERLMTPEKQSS
Nature of the assay: FAAH fluorescent inhibition assay. Type of assay: biochemical.

The target in assay [3] is T3, mouse sEH (Mus musculus, UniProt P34914).
T3 sequence (P34914 1-554): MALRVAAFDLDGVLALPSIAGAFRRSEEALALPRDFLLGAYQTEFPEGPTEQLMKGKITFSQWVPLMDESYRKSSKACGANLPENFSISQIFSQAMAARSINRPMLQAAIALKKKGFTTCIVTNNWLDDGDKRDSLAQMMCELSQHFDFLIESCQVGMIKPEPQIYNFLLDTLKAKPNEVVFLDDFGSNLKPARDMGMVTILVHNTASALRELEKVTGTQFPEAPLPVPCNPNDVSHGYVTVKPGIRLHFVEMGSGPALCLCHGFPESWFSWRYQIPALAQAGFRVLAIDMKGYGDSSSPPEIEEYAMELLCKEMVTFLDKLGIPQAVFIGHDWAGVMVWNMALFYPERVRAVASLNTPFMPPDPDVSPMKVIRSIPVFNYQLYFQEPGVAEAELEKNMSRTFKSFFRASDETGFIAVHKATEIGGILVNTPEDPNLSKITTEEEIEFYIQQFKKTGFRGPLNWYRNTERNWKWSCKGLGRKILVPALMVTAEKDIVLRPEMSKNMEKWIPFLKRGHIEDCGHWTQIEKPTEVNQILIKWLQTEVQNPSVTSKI
Nature of the assay: sEH fluorescent inhibition assay, recombinant mouse sEH. Type of assay: biochemical.

Assay [4] addresses T2, human FAAH. Nature of the assay: Ki and kinact determination on FAAH. Type of assay: biochemical. The method, boiled down: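 Crude baculovirus-expressed recombinant FAAH (High Five cell S9 fraction in 50 mM Tris/HCl pH 8.0, 1 mM CHAPS, 10% glycerol). OMP (100 μM final) was mixed with a range of test compound concentrations and held 5 min at 37 °C.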
For assay [5], the target named is T4, serine hydrolases (Mus musculus, UniProt O08914).
T4 sequence (O08914 1-579): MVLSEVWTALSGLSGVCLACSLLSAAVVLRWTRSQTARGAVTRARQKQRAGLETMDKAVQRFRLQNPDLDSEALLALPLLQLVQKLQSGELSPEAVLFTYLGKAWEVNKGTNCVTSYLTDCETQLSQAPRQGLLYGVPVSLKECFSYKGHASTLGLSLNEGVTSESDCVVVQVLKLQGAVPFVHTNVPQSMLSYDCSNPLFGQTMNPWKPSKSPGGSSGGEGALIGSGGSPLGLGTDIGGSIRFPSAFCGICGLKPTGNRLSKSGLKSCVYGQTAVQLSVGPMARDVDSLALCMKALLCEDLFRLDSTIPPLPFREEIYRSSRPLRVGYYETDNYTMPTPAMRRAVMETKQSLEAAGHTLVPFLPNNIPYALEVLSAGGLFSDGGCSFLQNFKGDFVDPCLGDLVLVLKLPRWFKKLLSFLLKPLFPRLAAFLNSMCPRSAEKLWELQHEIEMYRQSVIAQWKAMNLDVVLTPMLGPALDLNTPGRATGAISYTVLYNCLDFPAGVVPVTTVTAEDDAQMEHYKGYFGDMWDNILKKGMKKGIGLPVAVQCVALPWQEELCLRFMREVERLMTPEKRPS
Nature of the assay: Activity-based protein profiling. Type of assay: biochemical. The conditions noted are these: mouse brain tissue homogenate, inhibitor 20 µM.

Assay [6] deals with serine hydrolases. Nature of the assay: Activity-based protein profiling. The conditions noted are these: mouse liver tissue homogenate, inhibitor 20 µM. Type of assay: biochemical, mouse.

Consider `O=C(Nc1ccc(C(F)(F)F)cc1F)N1CCC(Cc2cccc(Oc3ccc(C(F)(F)F)cn3)c2)CC1` [compound 18], for which the “difference in potency on sEH” value in assay [1] (compared to 11) is less than 3 fold. In addition, in assay [2] (compared to 11), the “difference in potency on FAAH” value is on record as less than 3 fold. Also, the IC50 in assay [3] turned out to be 360 nM. In assay [4], the inhibition constant Ki stood at 24 nM, the kinact was 0.000283 s⁻¹ and the kinact/KI is 700000 M⁻¹ s⁻¹. Moreover, the “intensity of the FAAH band (ABPP)” value in assay [5] is given as “does not appear to fully inhibit the band corresponding to FAAH”. Moreover, in assay [6], the “other serine hydrolase bands (ABPP)” value was “neither 11, 13, 14, 18, nor PF-3845 had any effect on the intensity of other bands”.
Regarding `O=C(Nc1cccnc1)N1CCC(Cc2cccc(Oc3ccc(C(F)(F)F)cn3)c2)CC1` [PF-3845, reference compound], the results for the IC50 in assay [1], in assay [2] and in assay [3] were 12000 nM, 0.65 nM and 1200 nM, respectively. Moreover, in assay [4], the Ki stood at 3.5 nM. The “intensity of the FAAH band (ABPP)” value in assay [5] was “reduced”. In addition, the “other serine hydrolase bands (ABPP)” value in assay [6] is given as “neither 11, 13, 14, 18, nor PF-3845 had any effect on the intensity of other bands”.
